Values after ≈ are worked out from the molar mass of the structure shown.

As a reminder, the IC50 is the concentration at which inhibition is half-maximal. The term logD denotes the decadic logarithm of the distribution of all forms, ionised or not, between an organic phase and buffer at a given pH. For orientation: Ki means a dissociation constant, usually derived from enzyme kinetics or from competition with a known ligand.

Data set [1] is described as follows: Apparent half life in mouse plasma incubated for 6 hrs by UPLC/MC analysis. It counts as ADME, cell-free. The settings on record: read-out: t1/2(app). Summed up:
(§1)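 Pooled plasma (human n=3 donors; mouse from multiple animals), thawed and spiked to nominal 500 ng/mL test compound, final 0.2% DMSO and 0.4% acetonitrile (v/v). Incubated at 37°C, 4 h human or 6 h mouse. Duplicate samples taken at time points and snap-frozen. Quantified by UPLC/MS against matched-plasma standards. Half-life obtained by exponential decay fit of % remaining.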

The subject of data set [2] is Plasmodium falciparum. The experiment in a line: Antiparasitic activity against Plasmodium falciparum Dd2 assessed as growth inhibition after 72 hrs by DAPI staining-based confocal image analysis. It counts as functional, organism-based. As to conditions: Dd2, 72 h. Put shortly: (§2)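 Sorbitol-synchronised ring-stage parasites in human O+ erythrocytes at 2% parasitaemia, 0.3% haematocrit, incubated 72 h at 37 °C (5% CO2) with three-step log serial dilutions from 20 μM top, 0.4% DMSO final. Staining with DAPI/saponin/Triton X/EDTA in PBS, confocal imaging, parasite count.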

The test system of data set [3] is Plasmodium falciparum. Briefly: Antiparasitic activity against Plasmodium falciparum 3D7 assessed as growth inhibition after 72 hrs by DAPI staining-based confocal image analysis. Type of data set: functional, organism-based. The settings on record: 3D7, 72 h. Summed up:
as §2

Data set [4] can be described thus: Half life in human liver microsomes at 1 uM by LC/MS analysis. It counts as ADME. Summed up: (§3)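 Human or mouse liver microsomes, 0.4 mg/mL protein in 0.1 M phosphate pH 7.4, with 1 µM compound at 37°C. Reactions started with an NADPH-regenerating system (NADP, glucose-6-phosphate, G6P dehydrogenase) plus MgCl2. Quenched with ice-cold acetonitrile at time points from 0 to 60 min. Parent compound remaining in supernatant measured by LC-MS.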

Data set [5] in a line: Partition coefficient, log D of the compound at pH 7.4 by HPLC method. Type of data set: physicochemical. The settings on record: octanol/water. Put shortly:
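LogD estimated by gradient HPLC (Lombardo-derived method). C18-type Hydro-RP column with 50 mM ammonium acetate pH 7.4 and an acetonitrile gradient of 0–100% over 13.5 min. UV detection at 220/254 nm. Retention compared with nine standards of shake-flask-determined partition coefficients.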

Data set [6] in a line: Half life in mouse liver microsomes at 1 uM by LC/MS analysis. It counts as ADME. Summed up: as §3
Background: Microsomes from liver hold many membrane-bound enzymes, among them those of drug oxidation.

The nature of data set [7]: Kinetic solubility of compound in HCl at pH 2 by nephelometry. Type of data set: physicochemical. As to conditions: read-out: Kinetic_solubility. Summed up: (§4)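 DMSO stock serially diluted and spiked into pH 6.5 phosphate buffer or 0.01 M HCl (about pH 2.0), final 1% DMSO. Solubility range determined by nephelometry.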
Data set [8] can be described thus: Kinetic solubility of compound in phosphate buffer at pH 6.5 by nephelometry. Type of data set: physicochemical. The settings on record: read-out: Kinetic_solubility. Summed up: as §4
In data set [9] the test system is Plasmodium falciparum. Briefly: Antiparasitic activity against chloroquine/quinine/pyrimethamine/sulfadoxine/NITD609-resistant Plasmodium falciparum Dd2 clone 2 assessed as growth inhibition after 72 hrs by DAPI staining-based confocal image analysis. It counts as functional, organism-based. The settings on record: Dd2, 72 h. Summed up:
as §2

Data set [10] is described as follows: Inhibition of recombinant Plasmodium falciparum M1 aminopeptidase using H-Leu-NHMec as substrate preincubated for 10 mins followed by addition of substrate by spectrofluorimetric analysis. Summed up:
(§5)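 E. coli-expressed enzymes, purified by Ni-NTA and size exclusion. Preincubation 10 min at 37°C with inhibitor: M1 in 100 mM Tris pH 8.0; M17 in 50 mM Tris pH 8.0, 2 mM CoCl2. Substrate H-Leu-NHMec kept below Km. Fluorescence ex 355/em 460 nm followed to steady-state velocity. Inhibitor range 500pM–500 μM. Ki from Dixon plots (1/V vs [I]).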

A further data set deals with HEK293. Briefly: Cytotoxicity against HEK293 cells assessed as cell viability after 72 hrs by resazurin assay. It counts as cell-based. The settings on record: human, hek293, 72 h. Summed up: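 HEK293 cells in DMEM with 10% FCS, seeded at 2000 cells/well and left to adhere overnight. Compound dose response with top final 40 μM, 0.4% DMSO. Exposure 72 h at 37 °C, 5% CO2. Medium then replaced by 44 μM resazurin in serum-free DMEM for 4-6 h. Fluorescence read at ex/em 530/595 nm.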
A general note: The colour change of resazurin is a common sign of viable cells or microbes.

A short description of data set [11]: Inhibition of recombinant Plasmodium falciparum M17 aminopeptidase using H-Leu-NHMec as substrate preincubated for 10 mins followed by addition of substrate by spectrofluorimetric analysis. Summed up: as §5
Data set [12] in a line: Apparent half life in human plasma incubated for 4 hrs by UPLC/MC analysis. Type of data set: ADME, cell-free. The settings on record: read-out: t1/2(app). Put shortly: as §1
Data set [13] can be described thus: Intrinsic clearance in mouse liver microsomes assessed per mg of protein at 1 uM by LC/MS analysis. Type of data set: ADME. As to conditions: read-out: CLH. Summed up:
as §3

Data set [14] is described as follows: Intrinsic clearance in human liver microsomes assessed per mg of protein at 1 uM by LC/MS analysis. It counts as ADME. As to conditions: read-out: CLH. Put shortly:
as §3

With `CC(C)(C)C(=O)NC(C(=O)NO)c1ccc(-c2cc(F)c(F)c(F)c2)cc1` (stereo not given), the half-life in [1] is over 25 h; in [12], over 17 h. The IC50 came to 189 nM in the data set on Plasmodium falciparum [2], 126 nM in the data set with Plasmodium falciparum [3] and 107 nM with Plasmodium falciparum [9]. Also, the half-life at 1 µM in data set [4] stood at 3.68 h; in [6], 1.15 h. In data set [5], this compound showed a logD of 3. Further, the solubility kinetic in [7] and in data set [8] was 12.5 µg/mL (≈ 32.9 µM) in each case. The Ki in data set [10] was 78 nM; in [11], 60 nM. In the data set with HEK293, the Activity entry is on record as “Non-toxic”. The results for the microsomal CLint at 1 µM in data set [13] and in data set [14] were 25 µL/min/mg and 8 µL/min/mg, respectively.

These data come from ChEMBL document CHEMBL3763022, “Potent dual inhibitors of Plasmodium falciparum M1 and M17 aminopeptidases through optimization of S1 pocket interactions” (Eur J Med Chem, 2016).
